# Assay results pooled from the literature.
# Each line is one published result; the experiments were not run side by side.
# Effect on: cell growth or viability
SMILES,cell line,test,setting,CC50
Cc1cn([C@H]2C[C@H](N=[N+]=[N-])[C@@H](CO)O2)c(=O)[nH]c1=O,Caco-2,crystal violet,72 h,56.1 µM
CCOC(=O)CC1SC(=NN=Cc2cccc(O)c2)NC1=O (centres unmarked),LLC-MK2,MTT,"96 h, pH 7.2",614 µM
CCN(CC)c1ccc(C(=O)NCCc2c(C)[nH]c3ccccc23)cc1,C6 glioma,,,< 500 µM
O=C(CCCCCCC(=O)Nc1ccccc1)NO,LLC-MK2,MTS,48 h,5.94 µM
CCc1nc(-c2cnc3ccc(-c4ccccc4N)cc3c2)no1,RD,ATP luminescence,72 h,21 µM
CCOC(=O)c1csc(NN=Cc2cccc(OC)c2)n1,LLC-MK2,MTT,"96 h, pH 7.2",641 µM
CN1CCc2c(c3ccccc3n2Cc2ccc(C(=O)NO)cc2)C1,LLC-MK2,MTS,48 h,> 20 µM
CCOC(=O)c1cnc2ccc(-c3ccc(C(C)C)cc3)cc2c1,RD,ATP luminescence,72 h,> 2.5 µM
CCOC(=O)CC1SC(=NN=C2CCCc3ccccc32)NC1=O (centres unmarked),LLC-MK2,MTT,"96 h, pH 7.2",280 µM
CCC[C@H](NC(=O)[C@@H](NC(=O)[C@@H](NC(=O)CC12CC3CC(CC(C3)C1)C2)C(C)(C)C)C1CCCCC1)C(=O)C(=O)NC1CC1,RD,neutral red,,< 2 µM
Cc1cc2ccccc2n1CCNC(=O)c1ccc(N2CCOCC2)c(F)c1,C6 glioma,,,< 500 µM
CCC[C@H](NC(=O)[C@H](CC1CCCCC1)NC(=O)[C@@H](NC(=O)CC12CC3CC(CC(C3)C1)C2)C(C)(C)C)C(=O)C(=O)NC1CC1,RD,neutral red,,< 2 µM
CCOC(=O)c1csc(NN=C(C)c2ccccc2)n1,LLC-MK2,MTT,"96 h, pH 7.2",292 µM
O=c1[nH]cc(F)c(=O)[nH]1,Caco-2,crystal violet,72 h,390 µM
